Reference: ChEMBL document CHEMBL1165973, “Design, synthesis and antibacterial activity of novel andrographolide derivatives” (Bioorg Med Chem, 2010)
Active and inactive are the calls of the source. No cut-off for these calls is given here.

How the values were obtained:
[1] = test system: Pseudomonas aeruginosa PAO1; assay: Inhibition of Pseudomonas aeruginosa PAO1 quorum sensing assessed as inhibition of pycocyanin production at 0.5 mM after 24 hrs by spectrometry
How it was run: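 PAO1 grown overnight in LB, washed in fresh medium and diluted to OD600 0.05. Aliquots were grown 24 h in tubes with compound at 0.5 mM. Pyocyanin was extracted from filtered culture supernatant and quantified by a published method. Significance versus untreated control was set at P < 0.05.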

[2] = test system: Pseudomonas aeruginosa PAO1; assay: Inhibition of Pseudomonas aeruginosa PAO1 quorum sensing assessed as inhibition of protease production at 0.5 mM after 10 hrs by colorimetric method
How it was run: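 PAO1 grown overnight at 37 °C in PB medium ([…]), washed, diluted to OD600 0.05 and grown to midlog. Cells were washed again, reset to OD600 0.05 and cultured 10 h with compound at 0.5 mM. Filtered supernatant was incubated with azocasein in 10 mM Tris pH 7.2 and 1 mM CaCl₂ for 4 h at 37 °C with agitation, then quenched with NaOH and centrifuged.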

[3] = test system: Pseudomonas aeruginosa; assay: Antibacterial activity at Pseudomonas aeruginosa PAO1 at 2 mM; assay type: functional, organism-based

Structure (SMILES)	inhibition [1]	inhibition [2]	Activity [3]
C=C1CC[C@@H]2[C@]3(C)COC(C)(C)O[C@@H]3CC[C@@]2(C)[C@@H]1C/C=C1/C(=O)OC[C@H]1OC(=O)CCCC1CCCC1	–	–	inactive
C=C1CC[C@@H]2[C@]3(C)COC(C)(C)O[C@@H]3CC[C@@]2(C)[C@@H]1C/C=C1/C(=O)OC[C@H]1OC(=O)/C=C/C	–	–	inactive
C=C1CC[C@@H]2[C@]3(C)COC(C)(C)O[C@@H]3CC[C@@]2(C)[C@@H]1C/C=C1/C(=O)OC[C@H]1OC(=O)C12CC3CC(CC(C3)C1)C2	–	–	inactive
C=C1CC[C@@H]2[C@]3(C)COC(C)(C)O[C@@H]3CC[C@@]2(C)[C@@H]1C/C=C1/C(=O)OC[C@H]1OC(=O)CCCCC	–	–	inactive
C=C1CC[C@@H]2[C@]3(C)COC(C)(C)O[C@@H]3CC[C@@]2(C)[C@@H]1C/C=C1/C(=O)OC[C@H]1OC(=O)/C=C/C1CCCCC1	–	–	inactive
C=C1CC[C@@H]2[C@]3(C)COC(C)(C)O[C@@H]3CC[C@@]2(C)[C@@H]1C/C=C1/C(=O)OC[C@H]1OC(=O)/C=C/c1ccco1	–	–	inactive
C=C1CC[C@@H]2[C@](C)(CO)[C@H](O)CC[C@@]2(C)[C@@H]1C/C=C1/C(=O)OC[C@H]1OC(=O)CC12CC3CC(CC(C3)C1)C2	Active	Active	inactive
C=C1CC[C@@H]2[C@]3(C)COC(C)(C)O[C@@H]3CC[C@@]2(C)[C@@H]1C/C=C1/C(=O)OC[C@H]1OC(=O)CCCC	–	–	inactive
C=C1CC[C@@H]2[C@]3(C)COC(C)(C)O[C@@H]3CC[C@@]2(C)[C@@H]1C/C=C1/C(=O)OC[C@H]1OC(=O)CCCCCCC	–	–	inactive
C=C1CC[C@@H]2[C@]3(C)COC(C)(C)O[C@@H]3CC[C@@]2(C)[C@@H]1C/C=C1/C(=O)OC[C@H]1OC(=O)CCCCCCCCCCC	–	–	inactive

More lines, main results first:

inhibition [1]	inhibition [2]	Structure (SMILES)	Activity [3]
Active	–	C=C1CC[C@@H]2[C@](C)(CO)[C@H](O)CC[C@@]2(C)[C@@H]1C/C=C1/C(=O)OC[C@H]1O	–
Active	Active	C=C1CC[C@@H]2[C@](C)(CO)[C@H](O)CC[C@@]2(C)[C@@H]1C/C=C1/C(=O)OC[C@H]1OC(=O)/C=C/C1CCCCC1	inactive
Active	Active	C=C1CC[C@@H]2[C@](C)(CO)[C@H](O)CC[C@@]2(C)[C@@H]1C/C=C1/C(=O)OC[C@H]1OC(=O)/C=C/c1ccco1	inactive
Active	–	C=C1CC[C@@H]2[C@](C)(CO)[C@H](O)CC[C@@]2(C)[C@@H]1C/C=C1/C(=O)OC[C@H]1OC(=O)CCCCCCC	inactive
Active	Active	C=C1CC[C@@H]2[C@](C)(CO)[C@H](O)CC[C@@]2(C)[C@@H]1C/C=C1/C(=O)OC[C@H]1OC(=O)CCCCC	inactive
Active	Active	C=C1CC[C@@H]2[C@](C)(CO)[C@H](O)CC[C@@]2(C)[C@@H]1C/C=C1/C(=O)OC[C@H]1OC(=O)/C=C/C	inactive
Active	Active	C=C1CC[C@@H]2[C@](C)(CO)[C@H](O)CC[C@@]2(C)[C@@H]1C/C=C1/C(=O)OC[C@H]1OC(=O)CCCC[C@H]1CCSS1	–
Active	Active	C=C1CC[C@@H]2[C@](C)(CO)[C@H](O)CC[C@@]2(C)[C@@H]1C/C=C1/C(=O)OC[C@H]1OC(=O)CCCCC1CCCC1	inactive
Active	Active	C=C1CC[C@@H]2[C@](C)(CO)[C@H](O)CC[C@@]2(C)[C@@H]1C/C=C1/C(=O)OC[C@H]1OC(=O)CCCCCCCCCCC	inactive
Active	–	C=C1CC[C@@H]2[C@](C)(CO)[C@H](O)CC[C@@]2(C)[C@@H]1C/C=C1/C(=O)OC[C@H]1OC(=O)CCCC	inactive
